M4 antag: blocks acetylcholine activation of human M4 receptor. P08173. inhibition, % at 3 µM. CHO-hM4 cells, ACh EC80, Fluo-8 calcium fluorescence. 360,000 tested, 0.73% active. AID 624125;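 active = inhibition above its plate's cutoff, the mean inhibition of sample wells plus 3 SD, cut at about 27% in these data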
CHRM4 PAM: positive allosteric modulators of human muscarinic M4 receptor | P08173 | CHO-K1 hM4/Gqi5, Fluo-8 calcium fluorescence, ACh EC20; 0% = ACh EC20, 100% = maximal ACh | activation, % at 3 µM | 360,000 tested, 0.4% active | AID 624126;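 active = activation above its plate's cutoff, the mean activation of sample wells plus 3 SD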
M4 ag: CHRM4 agonism in calcium assay; CHO-K1 hM4/Gqi5, Fluo-8 calcium fluorescence; vehicle 0%, full acetylcholine response 100%; activation, % at 3 µM; 360,000 tested, 0.14% active; P08173;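 active = activation above the run mean over all test wells plus 3 SD, cut at about 32% in these data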;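 note: peak over basal fluorescence ratio per well then scaled between controls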
M5 ag: agonists of human muscarinic M5 receptor (CHRM5) | P08912 | CHO-K1 hM5 cells, Fluo-8 calcium fluorescence; 0% DMSO wells, 100% maximal acetylcholine response | activation, % at 3 µM | 360,000 tested, 0.19% active;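 active = activation above the run's mean over test compounds plus 3 SD, cut at about 23% in these data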;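 note: signal is peak over basal fluorescence ratio across the kinetic read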
Target sequence (P08912 whole entry, looked up): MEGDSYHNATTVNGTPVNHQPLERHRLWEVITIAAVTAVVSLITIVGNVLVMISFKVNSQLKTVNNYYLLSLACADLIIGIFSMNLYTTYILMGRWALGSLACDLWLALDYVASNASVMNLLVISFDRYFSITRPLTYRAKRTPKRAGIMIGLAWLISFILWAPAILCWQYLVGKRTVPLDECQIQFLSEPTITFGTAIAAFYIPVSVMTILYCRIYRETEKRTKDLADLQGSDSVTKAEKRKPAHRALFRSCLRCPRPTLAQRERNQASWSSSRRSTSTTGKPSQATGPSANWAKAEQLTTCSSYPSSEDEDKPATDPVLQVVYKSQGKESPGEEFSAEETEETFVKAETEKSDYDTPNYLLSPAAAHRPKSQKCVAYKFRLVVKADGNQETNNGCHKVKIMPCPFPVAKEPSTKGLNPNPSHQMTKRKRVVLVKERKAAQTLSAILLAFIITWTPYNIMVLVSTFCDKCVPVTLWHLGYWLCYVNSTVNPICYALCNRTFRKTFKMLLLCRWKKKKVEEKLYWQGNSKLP
M5 antag: blocks acetylcholine activation of human M5 receptor. CHO-hM5 cells, Fluo-8 calcium fluorescence, ACh EC80. P08912. 360,000 tested, 0.59% active. AID 624040. inhibition, % at 3 µM;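 active = inhibition above a per-plate cutoff, the mean of that plate's test compounds plus 3 SD, cut at about 27% in these data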
M5 PAM: positive allosteric modulators of human muscarinic M5 receptor | CHO-K1 hM5, Fluo-8 calcium, ACh EC20 PAM; 0% = ACh EC20, 100% = ACh EC100 | AID 624038 | P08912 | activation, % at 3 µM | 360,000 tested, 0.3% active;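 active = activation above the run cutoff, the mean activation of all test compounds plus 3 SD, cut at about 18% in these data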
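Probe or stimulus: acetylcholine, EC20 level; Assay system: human M5 receptor in CHO-K1 cells; Schedule: compound preincubation 140 s before EC20 acetylcholine addition; Technique: intracellular calcium via Fluo-8 fluorescence; Dosing: single-point, 3 µM nominal; Read-out basis: percent activation from peak-over-basal fluorescence ratio, scaled EC20-to-EC100 acetylcholine; Repeats: one well per compound, no replicates.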
Numbers stand for hits. An excerpt weighted towards active compounds, which were near 1.9% of everything screened.

What do the screens show for `CC(C)N(C(=O)CN(C#N)c1nc(N(C)C)nc(N(C)C)n1)c1ccccc1`?
M4 antag: inactive; CHRM4 PAM: 41.6; M4 ag: inactive; M5 ag: inactive; M5 antag: inactive; M5 PAM: inactive

How did COC(=O)C1=NN(c2ccccc2)C2(S1)SC(C(C)=O)=C(C)N2c1ccccc1 (centres undefined) do in these assays?
M4 antag: inactive; CHRM4 PAM: inactive; M4 ag: inactive; M5 ag: inactive; M5 antag: inactive; M5 PAM: inactive

What do the screens show for `COc1cccc(C(=O)NC2CC(C)(C)Cc3c2cnn3-c2cccc(F)c2)c1OC` (centres undefined)?
M4 antag: inactive; CHRM4 PAM: inactive; M4 ag: inactive; M5 ag: inactive; M5 antag: 28.1; M5 PAM: inactive

What do the screens show for `CN1CCN(C2=Cc3ccc(Cl)cc3Sc3ccc(F)cc32)CC1`?
M4 antag: inactive; CHRM4 PAM: inactive; M4 ag: inactive; M5 ag: inactive; M5 antag: inactive; M5 PAM: inactive

Results for COc1ccc(/C=N/NC(=O)c2ccoc2C)cc1O ?
M4 antag: inactive; CHRM4 PAM: 32; M4 ag: inactive; M5 ag: inactive; M5 antag: inactive; M5 PAM: inactive

What do the screens show for `CC(=O)c1ccccc1OCC(O)CN1CCN(C(c2ccccc2)c2ccccc2)CC1` (centres undefined)?
M4 antag: 35; CHRM4 PAM: inactive; M4 ag: inactive; M5 ag: inactive; M5 antag: inactive; M5 PAM: inactive

How did Cc1ccc(C(OCC(C)(C)C[N+](C)(C)C)c2ccccc2)cc1 (centres undefined) do in these assays?
M4 antag: 52; CHRM4 PAM: inactive; M4 ag: inactive; M5 ag: inactive; M5 antag: 94; M5 PAM: inactive

What do the screens show for `O=C(Cn1nnc(-c2ccccc2)n1)NNC(=O)c1cccc([N+](=O)[O-])c1`?
M4 antag: inactive; CHRM4 PAM: inactive; M4 ag: inactive; M5 ag: inactive; M5 antag: inactive; M5 PAM: inactive

Results for Nc1c(C(=O)c2ccc(Cl)cc2)sc2nsc(SCCN3CCOCC3)c12 ?
M4 antag: inactive; CHRM4 PAM: inactive; M4 ag: inactive; M5 ag: inactive; M5 antag: inactive; M5 PAM: inactive

How did CCN(C(=O)CSc1nccc(=O)[nH]1)C1CCCCC1 do in these assays?
M4 antag: inactive; CHRM4 PAM: inactive; M4 ag: inactive; M5 ag: inactive; M5 antag: inactive; M5 PAM: inactive

How did Cc1cccc2sc(N(CCCN(C)C)C(=O)c3ccco3)nc12 do in these assays?
M4 antag: 73; CHRM4 PAM: inactive; M4 ag: inactive; M5 ag: inactive; M5 antag: 49; M5 PAM: inactive

How did Nc1c(C(=O)c2ccccc2)sc2nsc(SCCN3CCCC3)c12 do in these assays?
M4 antag: inactive; CHRM4 PAM: inactive; M4 ag: inactive; M5 ag: 31.6; M5 antag: inactive; M5 PAM: inactive

What do the screens show for `CCSc1nnc(NC(=O)CSc2nc3c(c(=O)n2CCOC)SC(C)C3)s1` (centres undefined)?
M4 antag: 32; CHRM4 PAM: inactive; M4 ag: inactive; M5 ag: inactive; M5 antag: inactive; M5 PAM: inactive

Results for O=C(NN1C(=O)C2C(c3ccccc3)C=CC(c3ccccc3)C2C1=O)c1cccc(Br)c1 (centres undefined) ?
M4 antag: inactive; CHRM4 PAM: inactive; M4 ag: inactive; M5 ag: inactive; M5 antag: 37; M5 PAM: inactive

Results for COC(=O)[C@@]12C[C@@H](CC(=O)NCc3cccc(C(F)(F)F)c3)C(=O)N(Cc3ccccc3)C1=CCC(C)(C)C2 ?
M4 antag: inactive; CHRM4 PAM: inactive; M4 ag: inactive; M5 ag: inactive; M5 antag: inactive; M5 PAM: inactive

What do the screens show for `CCCCCCC(=O)N/N=C1\CCCc2ccccc21`?
M4 antag: inactive; CHRM4 PAM: inactive; M4 ag: inactive; M5 ag: inactive; M5 antag: inactive; M5 PAM: inactive

How did COc1ccc(C(C#N)=Cc2ccc(N(C)CCC#N)cc2)cc1 do in these assays?
M4 antag: inactive; CHRM4 PAM: inactive; M4 ag: inactive; M5 ag: inactive; M5 antag: 27.8; M5 PAM: inactive

How did O=C(CN1CCCCC1)N1c2ccccc2Oc2ccccc21 do in these assays?
M4 antag: 37; CHRM4 PAM: inactive; M4 ag: inactive; M5 ag: inactive; M5 antag: inactive; M5 PAM: inactive

Results for CCOC(=O)C(NC(=O)Nc1ccc(C(N)=O)cc1)(c1ccccc1)C(F)(F)F (centres undefined) ?
M4 antag: inactive; CHRM4 PAM: inactive; M4 ag: inactive; M5 ag: inactive; M5 antag: inactive; M5 PAM: inactive

How did COC1=C(OC)c2ccccc2C(C(=O)O)N/C1=C(/C)Nc1ccncc1 (centres undefined) do in these assays?
M4 antag: 29; CHRM4 PAM: inactive; M4 ag: inactive; M5 ag: inactive; M5 antag: inactive; M5 PAM: inactive

Results for COc1cccc(CN2CC(C(=O)NCc3ncc(C)[nH]3)CCC2=O)c1 (centres undefined) ?
M4 antag: inactive; CHRM4 PAM: inactive; M4 ag: inactive; M5 ag: inactive; M5 antag: inactive; M5 PAM: inactive

How did O=C(c1ccco1)N1N=C(c2ccccc2)CC1c1ccc2nccnc2c1 (centres undefined) do in these assays?
M4 antag: inactive; CHRM4 PAM: inactive; M4 ag: inactive; M5 ag: inactive; M5 antag: inactive; M5 PAM: inactive

How did Cc1cc(C(=O)CSc2nnc(-c3ccccc3)n2-c2ccccc2)c(C)n1-c1ncn[nH]1 do in these assays?
M4 antag: inactive; CHRM4 PAM: 26; M4 ag: inactive; M5 ag: inactive; M5 antag: inactive; M5 PAM: inactive

What do the screens show for `CCCc1c(C(=O)N/N=C(\C)CCc2ccccc2)nnn1-c1nonc1N`?
M4 antag: inactive; CHRM4 PAM: 15; M4 ag: inactive; M5 ag: inactive; M5 antag: inactive; M5 PAM: inactive

What do the screens show for `O=C(NCC1CCN(Cc2ccc(Cl)cc2)CC1)C1CCCN(c2ncnc3c2nc2n3CCCCC2)C1` (centres undefined)?
M4 antag: 84; CHRM4 PAM: inactive; M4 ag: inactive; M5 ag: inactive; M5 antag: inactive; M5 PAM: inactive

What do the screens show for `Cc1ccc(-n2nc(C)cc2NC(=O)CC#N)cc1`?
M4 antag: inactive; CHRM4 PAM: inactive; M4 ag: inactive; M5 ag: inactive; M5 antag: inactive; M5 PAM: inactive

What do the screens show for `CCS(=O)(=O)C1=NSC2=NC(=O)/C(=C\c3ccc(OS(=O)(=O)c4ccccc4)c(OC)c3)C(=N)N21`?
M4 antag: inactive; CHRM4 PAM: inactive; M4 ag: inactive; M5 ag: inactive; M5 antag: inactive; M5 PAM: 29

Results for COc1cc(/C=C2/SC(=S)N(Cc3ccccc3)C2=O)ccc1OCC(=O)O ?
M4 antag: inactive; CHRM4 PAM: inactive; M4 ag: inactive; M5 ag: inactive; M5 antag: inactive; M5 PAM: inactive

Assay outcomes: PubChem BioAssay, The Scripps Research Institute Molecular Screening Center
